One assay relates to NCI-H69. The experiment in a line: Antiproliferative activity against drug sensitive NCI-H69 cell line by Alamar Blue assay. Format: functional, cell-based. To be noted: Homo sapiens. Put shortly:
(§1)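 Cells in exponential growth seeded at 4000–6000 per well, held 24 h at 37 °C, 5% CO2 before compound; T0 population read by AlamarBlue at time of addition. Compounds in DMSO diluted into complete medium; 72 h exposure at 37 °C, 5% CO2. Viable cells quantified with AlamarBlue; IC50 as 50% growth inhibition; triplicate.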
(The colour change of resazurin is a common sign of viable cells or microbes.)

A further assay has as its system HCT-15. The experiment in a line: Antiproliferative activity against drug resistant HCT15 cell line expressing MDR1 by Alamar Blue assay. Format: functional, cell-based. The note with it: Homo sapiens. Put shortly: as §1
The subject of a further assay is HeLa. The experiment in a line: Cytotoxicity against human HeLa cells. The format is cell-based. Put shortly:
as §1

Another assay relates to HT-29. Nature of the assay: Cytotoxicity against human HT29 cells. Format: cell-based. The essentials: (§2)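 Exponentially growing cells seeded at 4000–6000 per well and incubated 24 h (37 °C, 5% CO₂) before dosing. Cell population at time of drug addition (T₀) measured by AlamarBlue. Compounds dissolved in DMSO, diluted in complete medium, and exposed for 72 h. Viable cells quantified by AlamarBlue. IC₅₀ is 50% growth inhibition. Assays run in triplicate.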

Assay [1] in a line: Antiproliferative activity against drug resistant Messa/DX5 cell line expressing MDR1 by Alamar Blue assay. To be noted: Homo sapiens, MES-SA/Dx5. Format: functional, cell-based. Put shortly:
as §1

Assay [2] is described as follows: Antiproliferative activity against drug sensitive Messa cell line by Alamar Blue assay. Format: functional, cell-based. To be noted: Homo sapiens, MES-SA. The essentials:
as §1

The subject of another assay is ACHN. The experiment in a line: Antiproliferative activity against drug resistant ACHN cell line expressing MDR1 by Alamar Blue assay. Format: functional, cell-based. To be noted: Homo sapiens. The essentials: as §1
The subject of a further assay is H69AR. The experiment in a line: Antiproliferative activity against drug resistant H69AR cell line expressing MRP1 by Alamar Blue assay. Format: functional, cell-based. The note with it: Homo sapiens. Put shortly:
as §1

Another assay has as its system PC-3. The experiment in a line: Cytotoxicity against human PC3 cells. The format is cell-based. Put shortly: as §2
In another assay the test system is NCI-H460. The experiment in a line: Inhibition of proliferation of human H460 cells. Format: functional, cell-based. The essentials:
as §1

In assay [3] the target is Tubulin. Nature of the assay: Displacement of [3H]colchicine from tubulin in HeLa cells. The format is cell-based, Homo sapiens. Put shortly:
(§3)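 Purified tubulin (bovine brain, HeLa or MCF-7 source) preincubated with compound 10 min at 37 °C, then [3H]colchicine added and incubated a further 30 min at 37 °C. Samples spotted on DE81 filters, washed three times to remove unbound label; bound [3H]colchicine counted by scintillation.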

A further assay is filed under the species Bos taurus. Nature of the assay: (§4) Displacement of [3H]colchicine from tubulin in bovine brain at 500 nM. Put shortly: as §3
In general terms: In a radioligand displacement assay an active substance lowers the binding of a labelled ligand.

Assay [4] in a line: as §4. Details: species or system Bos taurus. Put shortly:
as §3

A short description of assay [5]: Inhibition of bovine tubulin polymerization. Also on record: species or system Bos taurus. Put shortly: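 Purified bovine tubulin incubated with compound in buffer with 10% glycerol using a commercial kit; microtubule formation followed as rise in fluorescence intensity of the reaction mixture; IC50 from concentration-dependent inhibition.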
In assay [6] the target is Tubulin. Nature of the assay: Displacement of [3H]colchicine from tubulin in MCF7 cells. Format: cell-based, Homo sapiens. Put shortly:
as §3

SMILES strings stand for the structures. Bounds are passed on as bounds.

With `CC#Cc1c(OC)ccc2c(C(=O)c3cc(OC)c(OC)c(OC)c3)n[nH]c12`, the half-inhibitory concentration (IC50) – broadly, the concentration that inhibits the measured activity by half – with NCI-H69 came out at 1.6 nM; in the assay on HCT-15, 1.9 nM; in the assay on HeLa, 0.9 nM; in the assay with HT-29, 3 nM; in [1] it was 1.9 nM; in assay [2], 1.6 nM. For the same compound, the IC50 amounted to 1.6 nM with ACHN, 2.5 nM in the assay with H69AR, 1.1 nM in the assay with PC-3 and 1 nM in the assay on NCI-H460.
In the case of `COc1cc(C(=O)c2n[nH]c3c(/C=C\CO)c(OC)ccc23)cc(OC)c1OC`, the half-maximal inhibitory concentration (IC50) with NCI-H460 stood at 13 nM.
Same read-out and setting: as for `COc1cc(C(=O)c2n[nH]c3c(C#CCCCO)c(OC)ccc23)cc(OC)c1OC`, the figure is 8 nM; as for `COc1cc(C(=O)c2n[nH]c3c(C#C[C@@H](C)O)c(OC)ccc23)cc(OC)c1OC`, 29 nM.
On to `COc1cc(C(=O)c2n[nH]c3c(C#C[C@H](C)O)c(OC)ccc23)cc(OC)c1OC`, for which, in the assay on NCI-H460, the half-inhibitory concentration (IC50) stood at 14 nM.
Still for that read-out and setting: as for `CC#Cc1c(OC)ccc2c(C(=O)c3cc(OC)c(OC)c(OC)c3)c[nH]c12`, the figure is more than 1000 nM.
Regarding `COc1cccc2c1C(=O)c1c(O)c3c(c(O)c1C2=O)C[C@@](O)(C(C)=O)C[C@@H]3O[C@H]1C[C@H](N)[C@H](O)[C@H](C)O1` [DAUNORUBICIN], the IC50 in the assay on NCI-H69 is 100 nM; with HCT-15, more than 400 nM; in assay [1], more than 400 nM; in [2], 20 nM; in the assay on ACHN it was 63 nM; in the assay on H69AR it was more than 1000 nM.
Compound `COc1cc(C(=O)c2n[nH]c3c(C#CC(C)(C)O)c(OC)ccc23)cc(OC)c1OC` came in with an IC50 in the assay with NCI-H460 of 195 nM.
Consider `COc1cc(C(=O)c2n[nH]c3c(CCCO)c(OC)ccc23)cc(OC)c1OC`, for which the half-inhibitory concentration (IC50) in the assay with NCI-H460 turned out to be 283 nM.
In the case of `C#Cc1c(OC)ccc2c(C(=O)c3cc(OC)c(OC)c(OC)c3)n[nH]c12`, the IC50 in the assay on NCI-H69 worked out at 2.5 nM; in the assay on HeLa, 2.3 nM; with HT-29 it was 1.7 nM; in assay [1], 3.9 nM; in [2], 1.9 nM; in the assay with ACHN, 1.6 nM. For the same compound, the IC50 was 2.2 nM in the assay with H69AR, 3 nM with PC-3 and 3 nM in the assay with NCI-H460.
As for `CC[C@]1(O)C[C@@H]2CN(CCc3c([nH]c4ccccc34)[C@@](C(=O)OC)(c3cc4c(cc3OC)N(C)[C@H]3[C@@](O)(C(=O)OC)[C@H](OC(C)=O)[C@]5(CC)C=CCN6CC[C@]43[C@@H]65)C2)C1` [VINBLASTINE], the IC50 in the assay on NCI-H69 is 1.6 nM; in the assay with HCT-15, 79.4 nM; in assay [1] it was 8.9 nM; in assay [2] it was 1.6 nM; in the assay with ACHN, 25 nM; in the assay on H69AR, 1.6 nM.
Consider `CC(=O)O[C@H]1C(=O)[C@@]2(C)[C@H]([C@H](OC(=O)c3ccccc3)[C@]3(O)C[C@H](OC(=O)[C@H](O)[C@@H](NC(=O)c4ccccc4)c4ccccc4)C(C)=C1C3(C)C)[C@]1(OC(C)=O)CO[C@@H]1C[C@@H]2O` [PACLITAXEL], for which the IC50 in the assay with NCI-H69 is 1.9 nM; in the assay on HCT-15 it was 79.4 nM; in assay [1] it was more than 1000 nM; in [2], 1.6 nM; in the assay on ACHN, 25 nM; with H69AR it was 2.5 nM.
Regarding `COc1cc(C(=O)c2n[nH]c3c(C#CCCO)c(OC)ccc23)cc(OC)c1OC`, the 50% inhibitory concentration (IC50) with NCI-H460 was found to be 14 nM.
Same read-out and setting: under `COc1ccc2c(C(=O)c3cc(OC)c(OC)c(OC)c3)c[nH]c2c1` stands 16 nM.
With `COc1ccc(/C=C\c2cc(OC)c(OC)c(OC)c2)cc1O` [COMBRETASTATIN A4], the half-maximal inhibitory concentration (IC50) in the assay on NCI-H69 was 1.7 nM; with HCT-15 it was 2.5 nM; in the assay on HeLa, 2.7 nM; in the assay with HT-29, more than 1000 nM; in assay [1], 1.4 nM; in assay [2], 1.6 nM. Further, the concentration for half-maximal inhibition (IC50) in the assay with ACHN came out at 1.6 nM; in the assay on H69AR, 2.5 nM; with PC-3 it was 3.2 nM; in the assay with NCI-H460 it was 10 nM.
As for `COc1cc2c(c(OC)c1OC)-c1ccc(OC)c(=O)cc1[C@@H](NC(C)=O)CC2` [COLCHICINE], the IC50 was determined as 100 nM in the assay on HCT-15, 63 nM in assay [1], 6.3 nM in assay [2] and 39.8 nM in the assay on ACHN.
As for `COc1cc(C(=O)c2n[nH]c3c(C#CCO)c(OC)ccc23)cc(OC)c1OC`, the IC50 in the assay on NCI-H69 turned out to be 1.6 nM; at Tubulin [3], 46 nM; with HCT-15, 1.9 nM; with HeLa it was 0.8 nM; with HT-29, 1 nM; in assay [1] it was 1.8 nM. Also, the IC50 in [4] turned out to be 500 nM; in [2], 1.7 nM; in the assay on ACHN it was 1.6 nM; in assay [5] it was 6000 nM; on Tubulin [6] it was 240 nM; with H69AR, 2.6 nM. Further, the IC50 is 1 nM with PC-3 and 8 nM in the assay on NCI-H460. This compound displayed an Activity in the assay listed under Bos taurus of 70%.
Compound `COc1cc(C(=O)c2n[nH]c3c(C#CCN)c(OC)ccc23)cc(OC)c1OC` had an IC50 in the assay on NCI-H460 of 247 nM.

These data come from ChEMBL document CHEMBL1142860, “Potent antitubulin tumor cell cytotoxins based on 3-aroyl indazoles” (J Med Chem, 2007).
